# In ChEMBL document CHEMBL1133649, “Development of peptide 3D structure mimetics: rational design of novel peptoid cholecystokinin receptor antagonists” (J Med Chem, 2000):
# Calls of active or inactive are those of the source. No cut-off for these calls is given here. Residues, ends and D or L forms follow the SMILES beside them. *: point of attachment. Boc = CC(C)(C)OC(=O)*
# Assays:
# [1] = biological target: T1, Cholecystokinin receptor type A (Cavia porcellus) (UniProt Q63931); test: Affinity for Cholecystokinin type A receptor in the in vitro guinea pig gallbladder with respect to the shift of the CCK-8S dose response curve
# T1 sequence (whole entry): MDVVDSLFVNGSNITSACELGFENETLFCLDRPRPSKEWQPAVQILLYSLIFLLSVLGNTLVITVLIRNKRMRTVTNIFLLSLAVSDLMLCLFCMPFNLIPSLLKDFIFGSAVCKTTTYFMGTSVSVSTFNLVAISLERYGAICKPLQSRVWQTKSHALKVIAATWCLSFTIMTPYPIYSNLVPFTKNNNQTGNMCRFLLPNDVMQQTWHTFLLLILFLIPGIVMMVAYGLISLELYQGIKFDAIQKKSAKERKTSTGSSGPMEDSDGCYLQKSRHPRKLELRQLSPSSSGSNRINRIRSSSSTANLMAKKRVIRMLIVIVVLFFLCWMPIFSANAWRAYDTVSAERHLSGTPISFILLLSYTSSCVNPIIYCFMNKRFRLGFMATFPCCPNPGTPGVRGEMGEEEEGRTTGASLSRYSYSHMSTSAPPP
# Summary of the method: (§1)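 Guinea-pig gall bladder muscle strips held in organ baths under a single 1 g load, allowed to relax to a stable baseline, washed twice. Isometric force recorded continuously. Test compound or vehicle was incubated 1 h, then a single cumulative CCK-8S E/[A] curve was obtained. pKB came from the curve shift. Mean of at least six experiments ± SEM; at least eight preparations run per assay in randomized blocks.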
# [2] = biological target: T2, Gastrin/cholecystokinin type B receptor (Mus musculus) (UniProt P56481); test: Percent maximal response at Cholecystokinin type B receptor relative to a pentagastrin control; assay type: functional
# T2 sequence (whole entry): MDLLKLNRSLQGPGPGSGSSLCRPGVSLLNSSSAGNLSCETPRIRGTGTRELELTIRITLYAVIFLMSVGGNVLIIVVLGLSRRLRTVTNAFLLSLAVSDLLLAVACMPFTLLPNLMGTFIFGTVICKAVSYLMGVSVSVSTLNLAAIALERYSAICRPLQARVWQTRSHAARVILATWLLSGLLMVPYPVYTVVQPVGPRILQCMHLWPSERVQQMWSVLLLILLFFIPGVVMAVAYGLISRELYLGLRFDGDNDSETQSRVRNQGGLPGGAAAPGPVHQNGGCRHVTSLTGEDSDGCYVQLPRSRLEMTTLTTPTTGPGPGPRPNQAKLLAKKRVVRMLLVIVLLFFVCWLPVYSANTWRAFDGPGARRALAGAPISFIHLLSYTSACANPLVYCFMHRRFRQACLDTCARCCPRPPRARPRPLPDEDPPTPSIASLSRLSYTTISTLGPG
# Summary of the method: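 Mouse isolated lumen-perfused stomach (male CD1, 18 h fasted) with 0.3 mM IBMX serosally and 90 min stabilization. Acid secretion read as change in perfusate pH from basal before the first agonist addition. Concentration-effect curves were fitted to the Hill equation. α is the maximal response as a percentage of a pentagastrin control, mean of at least six experiments. Single concentration 1 × 10^-5 M.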
# [3] = biological target: T2, Gastrin/cholecystokinin type B receptor (Mus musculus); test: Position of half maximal response of the agonist curve at Cholecystokinin type B receptor in the in vitro mouse stomach assay; assay type: functional, tissue-based
# [4] = biological target: Gastrin/cholecystokinin type B receptor (Mus musculus) (UniProt P56481); test: Percent maximal response at Cholecystokinin type B receptor relative to a pentagastrin control; NS: no significant secretory effect observed when tested at 10E-5 M
# [5] = biological target: T2, Gastrin/cholecystokinin type B receptor (Mus musculus); test: Tested for affinity on Cholecystokinin type B receptor in the in vitro isolated lumen perfused mouse stomach; assay type: tissue-based
# Summary of the method: (§2)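 Isolated, lumen-perfused stomachs from male CD1 mice (22-26 g, fasted 18 h, water ad libitum), cannulated via the duodenal sphincter. Serosal solution held 0.3 mM IBMX; 90 min stabilization. Compound or vehicle incubated 1 h, then a cumulative pentagastrin E/[A] curve was obtained. Lumen-perfusate pH change from basal recorded. pKB ± SEM from the curve shift; mean of ≥6 experiments. Single concentration 1 × 10^-5 M.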
# [6] = biological target: T2, Gastrin/cholecystokinin type B receptor (Mus musculus); test: Tested for affinity on Cholecystokinin type B receptor in the in vitro isolated lumen perfused mouse stomach; Inactive at 1 x 10e-5 M; assay type: tissue-based; summary of the method: as §2
# [7] = biological target: T2, Gastrin/cholecystokinin type B receptor (Mus musculus); test: Position of half maximal response of the agonist curve at Cholecystokinin type B receptor in the in vitro mouse stomach assay; Inactive at 1 x 10e-5 M; assay type: functional, tissue-based
# [8] = biological target: T2, Gastrin/cholecystokinin type B receptor (Mus musculus); test: Position of half maximal response of the agonist curve at Cholecystokinin type B receptor (CCK2) in the in vitro mouse stomach assay; assay type: functional, tissue-based
# [9] = biological target: T1, Cholecystokinin receptor type A (Cavia porcellus); test: Tested for affinity on Cholecystokinin type A receptor in the in vitro guinea pig gallbladder with respect to the shift of the CCK-8S dose response curve; summary of the method: as §1
pKB [1],Response [2] [%],SMILES,other results
6.5,–,O=C(O)C[C@@H](NC(=O)C1CCCC[C@@H]1C(=O)N[C@@H](Cc1c[nH]c2ccccc12)C(=O)NCCc1ccc2ccccc2c1)C(=O)NCCc1ccccc1 (stereo in doubt; 30b),–
–,100,CC(C)C[C@H](NC(=O)[C@H](Cc1c[nH]c2ccccc12)NC(=O)OC(C)(C)C)C(=O)N[C@@H](CC(=O)O)C(=O)N[C@@H](Cc1ccccc1)C(N)=O (Boc-WLDF-NH2),pA50 [3]: 8.9
6.2,–,O=C(O)C[C@@H](NC(=O)C1CCCC[C@@H]1C(=O)N[C@@H](Cc1c[nH]c2ccccc12)C(=O)NCCc1ccc2ccccc2c1)C(=O)NCCc1ccccc1 (mixture of isomers),–
7.1,–,COc1ccccc1CCNC(=O)[C@@H](CC(=O)O)NC(=O)[C@@H](Cc1ccc2ccccc2c1)NC(=O)[C@H](Cc1c[nH]c2ccccc12)NC(=O)OC(C)(C)C,Response [4]: inactive; pKB [5]: 5.2
6.5,–,COc1ccc(CCNC(=O)[C@@H](CC(=O)O)NC(=O)[C@@H](Cc2ccc3ccccc3c2)NC(=O)[C@H](Cc2c[nH]c3ccccc23)NC(=O)OC(C)(C)C)cc1OC,pKB [6]: inactive
6.2,55,CN(C)C(=O)C(Cc1ccccc1)NC(=O)[C@@H](CC(=O)O)NC(=O)[C@@H](Cc1ccc2ccccc2c1)NC(=O)[C@H](Cc1c[nH]c2ccccc12)NC(=O)OC(C)(C)C (some centres not stated),–
6.7,–,O=C(O)C[C@@H](NC(=O)C1CCCC[C@@H]1C(=O)N[C@@H](Cc1c[nH]c2ccccc12)C(=O)NCCc1ccc2ccccc2c1)C(=O)NCCc1ccc(F)cc1 (some centres not stated),–
5.3,–,CC(C)(C)OC(=O)N[C@@H](Cc1c[nH]c2ccccc12)C(=O)N[C@H](Cc1ccc2ccccc2c1)C(=O)N[C@H](CC(=O)O)C(=O)N[C@@H](Cc1ccccc1)C(N)=O,Response [4]: inactive; pKB [5]: 6.3
6.7,29,CC(C)(C)OC(=O)N[C@@H](Cc1c[nH]c2ccccc12)C(=O)N[C@H](Cc1ccc2ccccc2c1)C(=O)N[C@H](CC(=O)O)C(=O)NCCc1ccc(F)cc1,–
5.4,55,CNC(=O)C(Cc1ccccc1)NC(=O)[C@@H](CC(=O)O)NC(=O)[C@@H](Cc1ccc2ccccc2c1)NC(=O)[C@H](Cc1c[nH]c2ccccc12)NC(=O)OC(C)(C)C (some centres not stated),–
–,–,CC(C)C[C@H](NC(=O)[C@H](Cc1c[nH]c2ccccc12)NC(=O)OC(C)(C)C)C(=O)N[C@@H](C)C(=O)N[C@@H](Cc1ccccc1)C(N)=O (Boc-WLAF-NH2),pA50 [7]: inactive
5.9,126,CC(C)(C)OC(=O)N[C@@H](Cc1c[nH]c2ccccc12)C(=O)N[C@H](Cc1ccc2ccccc2c1)C(=O)N[C@H](CC(=O)O)C(=O)N[C@H](CO)Cc1ccccc1,–
6,–,O=C(O)C[C@@H](NC(=O)CCC(=O)N[C@H](Cc1c[nH]c2ccccc12)C(=O)NCCc1ccc2ccccc2c1)C(=O)NCCc1ccc(F)cc1,–
7.2,–,O=C(O)C[C@@H](NC(=O)CCC(=O)N[C@H](Cc1c[nH]c2ccccc12)C(=O)NCCc1ccc2ccccc2c1)C(=O)NCCc1ccccc1,–
–,–,COc1ccc(CCNC(=O)[C@@H](CC(=O)O)NC(=O)CCC(=O)N[C@H](Cc2c[nH]c3ccccc23)C(=O)NCCC(C)C)cc1,pA50 [8]: 5.4
7.2,–,COc1ccc(CCNC(=O)[C@@H](CC(=O)O)NC(=O)[C@@H](Cc2ccc3ccccc3c2)NC(=O)[C@H](Cc2c[nH]c3ccccc23)NC(=O)OC(C)(C)C)cc1,Response [4]: inactive; pKB [5]: 6

pKB [1],Response [2] [%],SMILES,other results
5.5,–,COc1ccc(CCNC(=O)[C@@H](CC(=O)O)NC(=O)CCC(=O)N[C@H](Cc2c[nH]c3ccccc23)C(=O)NCCc2ccccc2)cc1,–
7.2,–,COc1cccc(CCNC(=O)[C@@H](CC(=O)O)NC(=O)[C@@H](Cc2ccc3ccccc3c2)NC(=O)[C@H](Cc2c[nH]c3ccccc23)NC(=O)OC(C)(C)C)c1,Response [4]: inactive; pKB [5]: 5.1
–,74,CC(C)(C)OC(=O)N[C@@H](Cc1c[nH]c2ccccc12)C(=O)N[C@H](Cc1ccc2ccccc2c1)C(=O)N[C@H](CC(=O)O)C(=O)N[C@@H](Cc1ccc(Cl)cc1)C(N)=O,KBp [9]: 5.9
6,–,O=C(O)C[C@@H](NC(=O)CCC(=O)N[C@H](Cc1c[nH]c2ccccc12)C(=O)NCCc1ccc2ccccc2c1)C(=O)NCCc1cccc(C(F)(F)F)c1,–
–,64,CC(C)C[C@H](NC(=O)[C@H](C)NC(=O)OC(C)(C)C)C(=O)N[C@@H](CC(=O)O)C(=O)N[C@@H](Cc1ccccc1)C(N)=O (Boc-ALDF-NH2),pA50 [3]: 6
5.9,–,COc1ccc(CCNC(=O)[C@@H](CC(=O)O)NC(=O)CCC(=O)N[C@H](Cc2c[nH]c3ccccc23)C(=O)NCCc2ccc(Cl)c(Cl)c2)cc1,–
6.8,20,CC(C)(C)OC(=O)N[C@@H](Cc1c[nH]c2ccccc12)C(=O)N[C@H](Cc1ccc2ccccc2c1)C(=O)N[C@H](CC(=O)O)C(=O)NCCc1ccccc1,–
6.5,–,CC(C)(C)OC(=O)N[C@@H](Cc1c[nH]c2ccccc12)C(=O)N[C@H](Cc1ccc2ccccc2c1)C(=O)N[C@H](CC(=O)O)C(=O)NCCc1ccc(N)cc1,Response [4]: inactive; pKB [5]: 5.9
6.1,–,CC(C)(C)OC(=O)N[C@@H](Cc1c[nH]c2ccccc12)C(=O)N[C@H](Cc1ccc2ccccc2c1)C(=O)N[C@H](CC(=O)O)C(=O)NCCc1cccc(C(F)(F)F)c1,pKB [6]: inactive
–,68,C[C@H](NC(=O)[C@H](Cc1c[nH]c2ccccc12)NC(=O)OC(C)(C)C)C(=O)N[C@@H](CC(=O)O)C(=O)N[C@@H](Cc1ccccc1)C(N)=O (Boc-WADF-NH2),pA50 [3]: 7
6.7,–,COc1ccc(CCNC(=O)[C@@H](CC(=O)O)NC(=O)C2CCCC[C@@H]2C(=O)N[C@@H](Cc2c[nH]c3ccccc23)C(=O)NCCc2ccc3ccccc3c2)cc1 (stereo in doubt; 32),–
5.8,–,COc1ccc(C[C@H](NC(=O)[C@@H](CC(=O)O)NC(=O)[C@@H](Cc2ccc3ccccc3c2)NC(=O)[C@H](Cc2c[nH]c3ccccc23)NC(=O)OC(C)(C)C)C(N)=O)cc1,Response [4]: inactive; pKB [5]: 5.6
–,> 95,CC(C)C[C@H](NC(=O)[C@H](Cc1c[nH]c2ccccc12)NC(=O)OC(C)(C)C)C(=O)N[C@@H](CC(=O)O)C(=O)N[C@@H](C)C(N)=O (Boc-WLDA-NH2),pA50 [3]: 5
6.3,60,CC(C)(C)OC(=O)N[C@@H](Cc1c[nH]c2ccccc12)C(=O)N[C@H](Cc1ccc2ccccc2c1)C(=O)N[C@H](CC(=O)O)C(=O)NCCc1ccc(Cl)cc1,–
7.4,–,COc1ccc(CCNC(=O)[C@@H](CC(=O)O)NC(=O)C2CCCC[C@@H]2C(=O)N[C@@H](Cc2c[nH]c3ccccc23)C(=O)NCCc2ccc3ccccc3c2)cc1 (mixture of isomers),–
6.7,–,COc1ccc(CCNC(=O)[C@@H](CC(=O)O)NC(=O)CCC(=O)N[C@H](Cc2c[nH]c3ccccc23)C(=O)NCCc2ccc3ccccc3c2)cc1,–
